Measured values: ChEMBL document CHEMBL1142944, “Synthesis and biological evaluation of selective aromatase expression regulators in breast cancer cells” (J Med Chem, 2007)
The source made the active and inactive calls. The rule behind the calls is not given here.

Columns and labels:
[1] = tested on: SK-BR-3; assay: Induction of apoptosis in SK-BR-3 cells at 5 uM; assay type: functional, cell-based; settings: Homo sapiens
How it was run: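 Cells plated at 0.5 × 10⁴ to 1 × 10⁴ per well in custom medium and left to adhere overnight. Treated 24 h at 5 µM in defined medium, triplicate. After fixation, DNA in apoptotic cells denatured by formamide plus heat. Single-stranded DNA detected by monoclonal antibody ELISA with ABTS, absorbance at 405 nm.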

[2] = tested on: SK-BR-3; assay: Decrease in CYP19 gene expression in SK-BR-3 cells at 5 uM; assay type: functional, cell-based; settings: Homo sapiens
How it was run: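 SK-BR-3 cells grown to subconfluency, switched to defined DMEM/F12 medium (human albumin, transferrin, insulin), then exposed 24 h at 5 µM. Total RNA by TRIzol, DNase I-treated, reverse-transcribed with random hexamers (Superscript II, 42 °C 50 min). Taqman real-time PCR with 600 nM CYP19 primers, 50 cycles. CYP19 normalized to 18S rRNA, n = 9, unpaired t test vs control.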

**Q.** Which results are given for `CN(c1ccc([N+](=O)[O-])cc1OCc1ccccc1-c1ccccc1)S(C)(=O)=O`?
**A.** Activity [1]: inactive; Activity [2]: Active

**Q.** Which results are given for `CN(c1ccc([N+](=O)[O-])cc1OCc1ccc([N+](=O)[O-])cc1)S(C)(=O)=O`?
**A.** Activity [1]: inactive; Activity [2]: Active

**Q.** Which Activity [1] does the source give for `Cc1ccc(COc2cc([N+](=O)[O-])ccc2N(C)S(C)(=O)=O)cc1` here?
**A.** inactive

**Q.** For `CN(c1ccc([N+](=O)[O-])cc1OCc1ccccc1)S(C)(=O)=O`, which Activity [1] is on record?
**A.** inactive

**Q.** What about the Activity [2] of the same molecule?
**A.** Active

**Q.** Which results are given for `CN(c1ccc([N+](=O)[O-])cc1OCc1ccc(F)cc1)S(C)(=O)=O`?
**A.** Activity [1]: inactive; Activity [2]: Active

**Q.** How did the Activity [2] turn out when `CS(=O)(=O)Nc1ccc([N+](=O)[O-])cc1OCCc1ccccc1` was run?
**A.** inactive

**Q.** `CN(c1ccc([N+](=O)[O-])cc1OCc1ccc2ccccc2c1)S(C)(=O)=O` was tested. Which Activity [1] did it give?
**A.** inactive

**Q.** And the Activity [2]?
**A.** Active
